Compounds with a hit are over-represented: about 3% of the library has one in this group of screens.
SIRT5 inh: blocks human SIRT5 desuccinylation of peptide | Purified SirT5, succinyl-peptide AMC, trypsin-coupled fluorescence | 1.1% of 330,000 active | AID 652115 | inhibition, % at 15 µM | Q9NXA8; in the data active = inhibition above about 15%
Target sequence (Q9NXA8 whole entry, looked up): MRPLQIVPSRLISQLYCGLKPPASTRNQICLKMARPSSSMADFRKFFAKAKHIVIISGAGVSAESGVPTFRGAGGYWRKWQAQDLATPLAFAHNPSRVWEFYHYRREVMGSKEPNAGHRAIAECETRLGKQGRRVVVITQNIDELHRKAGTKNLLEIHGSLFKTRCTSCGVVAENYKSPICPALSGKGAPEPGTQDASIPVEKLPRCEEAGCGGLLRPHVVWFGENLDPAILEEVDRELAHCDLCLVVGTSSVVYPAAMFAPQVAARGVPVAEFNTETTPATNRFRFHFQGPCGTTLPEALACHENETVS
rRNA inh HTS: inhibitors of bacterial rRNA selective over humanized ribosomes | E. coli WT GFP vs humanized-ribosome RFP mutants, fluorescence, 24 h; active compounds read low; DMSO median 0, no signal -100 | 1.6% of 350,000 active | AID 720706 | GFP signal change (wild-type ribosome), % (test concentration not listed);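 active = significant combined selectivity score with lowered wild-type GFP, culture density cut under 30%, mutant RFP and density less affected; inactive = any of these conditions unmet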
Cneo AK release: causes C. neoformans cell lysis; adenylate kinase release luminescence, 4 h; normalised: neutral wells 0, clomiphene wells 100; lysis activity, % at 15 µM; 0.2% of 360,000 active; AID 651654;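 active = mean lysis activity across replicates of at least 80%, whatever share of replicates individually reach that level; inactive = mean lysis activity below 80%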
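Signal: Adenylate kinase release luminescence | Assay system: Log-phase Cryptococcus neoformans yeast cells | Input: Cells at 5 × 10^6 per mL | Buffer or medium: Fresh YPD growth medium | Compound: Single dose | Schedule: Static 4 h at 37 °C with compound, 1 h detection | Controls: Clomiphene | Read-out: Luminescence rise reflecting yeast cell lysis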
PGC1a acetyl inh: lowers PGC1a acetylation signal in U2OS cells; 0.17% of 350,000 active; inhibition, % at 15.6 µM; AID 651687; AlphaScreen anti-acetyl-lysine; with virally co-expressed GCN5 acetyltransferase;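 active = every replicate shows inhibition of at least 40%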
Statin myotox sup: suppression of simvastatin myotoxicity | 0.78% of 330,000 active | rescue of ATP level, % at 7.49 µM | C2C12 myotubes + simvastatin, ATP luminescence, 48 h; scaled: DMSO 0, geranylgeraniol control 100;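 active = mean ATP rescue above about 67%, or every replicate alone reaching that limit, limit read from the data, passing the limit was not always enough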;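 also: myotubes were challenged with 10 µM simvastatin during compound exposure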
S100A4 MyoIIA: S100A4-myosin IIA interaction inhibition; P26447; S100A4/TAMRA-MyoIIA peptide fluorescence polarization; inhibition, % at 10.7 µM; 0.14% of 360,000 active; AID 652163;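 active = mean inhibition of at least 70% across replicates, with every replicate also reaching that level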
Target sequence (P26447 whole entry, looked up): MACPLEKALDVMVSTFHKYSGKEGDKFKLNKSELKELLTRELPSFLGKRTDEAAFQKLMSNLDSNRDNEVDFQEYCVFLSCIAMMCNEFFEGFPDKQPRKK
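Test system: S100A4 monomer protein; Medium: HEPES pH 7.2 with CaCl2, KCl, NaCl, DTT, Triton; Probe or stimulus: TAMRA-labelled myosin IIA heavy-chain peptide probe, 5 nM; Doses: one dose per compound; Times: polarization read 5 min after assay mix addition, stable 5–60 min; Benchmarks: neutral control DMSO, positive control TFP.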
Each line names hits and unclear results; the compound was inactive in the other large screens.

O=C(NCC[C@H]1CC[C@@H](NS(=O)(=O)c2ccc(F)cc2)[C@H](CO)O1)c1ccc2c(c1)OCO2	Cneo AK release 94.7
O=C(/C=C/c1ccccc1)N(Cc1cccc(Cl)c1)C1CCS(=O)(=O)C1 (centres undefined)	rRNA inh HTS -35 (no result: Cneo AK release)
O=C(C[C@@H]1CC[C@@H]2[C@H](COC[C@H](O)CN2C(=O)c2ccccn2)O1)NC1CCC1	none
C[C@@H]1CN([C@H](C)CO)C(=O)Cc2cc(NC(=O)Nc3ccc(F)cc3)ccc2O[C@@H]1CN(C)Cc1ccncc1	none
C[C@H](CO)N1C[C@H](C)[C@@H](CN(C)Cc2ccc3c(c2)OCO3)Oc2ccc(NC(=O)Cc3ccccc3)cc2C1=O	none
C[C@@H]1CCCCO[C@@H](CN(C)C(=O)C2CCCCC2)[C@@H](C)CN([C@H](C)CO)C(=O)c2cc(NC(=O)CCCCCC(=O)Nc3ccccc3N)ccc2O1	S100A4 MyoIIA 102.9 (no result: Statin myotox sup)
C[C@@H]1CN([C@H](C)CO)C(=O)c2cccc(N(C)C)c2O[C@@H]1CN(C)S(=O)(=O)c1ccccc1	none
Nc1[nH]n2c(=O)cc(-c3ccccc3)nc2c1N=Nc1ccccc1	none (no result: SIRT5 inh, rRNA inh HTS, S100A4 MyoIIA)
CC1CN(S(=O)(=O)c2cccc(C(=O)N=c3sccn3C)c2)CC(C)O1 (centres undefined)	rRNA inh HTS -21.0
Cc1nc(-c2ccccc2)sc1-c1ccn[nH]1	none (no result: PGC1a acetyl inh)
O=C(N/N=C/c1ccccc1)c1cc(-c2ccc3c(c2)OCO3)n[nH]1	rRNA inh HTS -20.1
O=C(C1CC1)N1CC(=O)N2[C@@H](CO)[C@@H](c3ccc(C#CC4CCCC4)cc3)[C@@H]2C1	none (no result: Cneo AK release, Statin myotox sup)
C[C@@H]1CN([C@H](C)CO)C(=O)c2cccc(NC(=O)Nc3ccccc3)c2O[C@@H]1CN(C)S(=O)(=O)c1ccccc1	Statin myotox sup 65
Cc1ccc(S(=O)(=O)Nc2ccc3c(c2)CC(=O)N([C@@H](C)CO)C[C@H](C)[C@H](CN(C)S(=O)(=O)c2cccs2)O3)cc1	Statin myotox sup inconclusive
CC(C)NC(=O)N1[C@H](CO)[C@@H](c2ccccc2)[C@@H]1CNC(=O)CN(C)C	none (no result: SIRT5 inh, S100A4 MyoIIA)
Cc1ccc(NC(=O)c2ccc(Br)o2)cc1S(=O)(=O)N(C)C	rRNA inh HTS -21 (no result: Cneo AK release)
Cc1cccc2c(N=O)c(O)n(CCc3ccccc3)c12	SIRT5 inh 16.5
CCc1ccccc1NC(=O)CN(C)Cc1c(O)ccc2ccccc12	none (no result: PGC1a acetyl inh)
COc1ccc(/C=N/NC(=O)c2nnn(-c3nonc3N)c2-c2cccs2)cc1OC	none
CCNCc1cc(Br)c(OCC(=O)Nc2ccccc2)c(OC)c1	none (no result: SIRT5 inh, rRNA inh HTS, S100A4 MyoIIA)
CC(C)COC(=O)c1ccccc1N1C(=O)C2C3CCC(C3)C2C1=O (centres undefined)	none (no result: Cneo AK release, PGC1a acetyl inh, Statin myotox sup)
CN(Cc1cccc(F)c1)C(=O)c1ccc(NS(=O)(=O)c2ccc3[nH]c(=O)[nH]c3c2)cc1	none (no result: Cneo AK release, PGC1a acetyl inh, Statin myotox sup)
O=C(Cn1cnc2c(nnn2Cc2ccc(F)cc2)c1=O)NC1CCCC1	Statin myotox sup 140.7 (no result: SIRT5 inh, rRNA inh HTS, S100A4 MyoIIA)
O=[N+]([O-])c1cccc(-c2csc(N/N=C/c3cccc(O)c3)n2)c1	rRNA inh HTS -42 (no result: Cneo AK release)
O=C(CSCc1cnn(-c2ccccc2)c1-n1cccc1)NCc1cccs1	Statin myotox sup 121.0 (no result: SIRT5 inh, rRNA inh HTS, S100A4 MyoIIA)
C[C@H]1CCCCO[C@H](CN(C)S(=O)(=O)c2ccc(F)cc2)[C@@H](C)CN([C@@H](C)CO)C(=O)c2cc(NS(=O)(=O)c3ccc(Cl)cc3)ccc2O1	none (no result: Statin myotox sup)
O=C(C[C@@H]1CC[C@H]2[C@@H](COC[C@@H](O)CN2C(=O)C2CC2)O1)NCc1ccccc1Cl	none
CCOC(=O)c1ccc(N2C(=O)CC(N3CCC(O)(c4ccc(Br)cc4)CC3)C2=O)cc1 (centres undefined)	PGC1a acetyl inh 47 (no result: SIRT5 inh, rRNA inh HTS, Cneo AK release, Statin myotox sup, S100A4 MyoIIA)
CCN(CC)S(=O)(=O)c1ccc(/C=C/C(=O)Nc2cccc(F)c2)cc1	rRNA inh HTS -17 (no result: PGC1a acetyl inh, Statin myotox sup)
C[C@@H]1CCCCO[C@@H](CN(C)C(=O)CCC(F)(F)F)[C@@H](C)CN([C@@H](C)CO)C(=O)c2cc(NC(=O)c3ccccc3)ccc2O1	S100A4 MyoIIA 97 (no result: Statin myotox sup)
CCN(CC)S(=O)(=O)c1cccc(NC(=O)c2ccc(SC)cc2OC)c1	rRNA inh HTS -25 (no result: PGC1a acetyl inh)
O=C(Nc1ccccc1)N[C@@H]1CC[C@@H](CCNC(=O)c2ccccc2F)O[C@H]1CO	Cneo AK release 107
COC(=O)[C@H](Cc1ccccc1)NC(=O)N1CCN(c2ccc(F)cc2)CC1	rRNA inh HTS -20
CCCC(=O)Nc1ccc2c(c1)OC[C@@H](C)N(Cc1ccc(-c3ccccn3)cc1)C[C@H](C)[C@H](OC)CN(C)C2=O	S100A4 MyoIIA 109 (no result: PGC1a acetyl inh)
